In general, EC50 refers to the concentration needed to bring the measured effect to its halfway point. The logD is lipophilicity at a set pH, counting ionised and neutral species. High values mean a more lipophilic compound, low ones a more hydrophilic compound.

These results are taken from ChEMBL document CHEMBL4049430, “Indazole-6-phenylcyclopropylcarboxylic Acids as Selective GPR120 Agonists with in Vivo Efficacy” (J Med Chem, 2017).

Series [1] addresses Free fatty acid receptor 1 (Mus musculus, UniProt Q76JU9). Description: Agonist activity at mouse GPR40 expressed in HEK293 cells assessed as increase in intracellular calcium level after 5 mins by FLUO-4-AM dye-based FLIPR assay. Format: functional, cell-based. Put shortly:
(§1)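 HEK293s cells stably expressing mouse GPR40 were seeded 24 h before assay and loaded for 1 h with calcium 3/Fluo-4 AM in HBSS, 20 mM HEPES, 0.01% BSA, 2.5 mM probenecid, pH 7.4. FLIPR Tetra took 10 baseline reads, then read for 5 min after addition. Runs were in duplicate, 9 points, 100 μM to 7 nM final, as % of maximal eladic acid control.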
A general note: Calcium flux is commonly read through the fluorescence of an indicator in the cells.

The target of series [2] is T1, Free fatty acid receptor 4 (Homo sapiens, UniProt Q5NUL3).
T1 sequence (Q5NUL3 whole entry): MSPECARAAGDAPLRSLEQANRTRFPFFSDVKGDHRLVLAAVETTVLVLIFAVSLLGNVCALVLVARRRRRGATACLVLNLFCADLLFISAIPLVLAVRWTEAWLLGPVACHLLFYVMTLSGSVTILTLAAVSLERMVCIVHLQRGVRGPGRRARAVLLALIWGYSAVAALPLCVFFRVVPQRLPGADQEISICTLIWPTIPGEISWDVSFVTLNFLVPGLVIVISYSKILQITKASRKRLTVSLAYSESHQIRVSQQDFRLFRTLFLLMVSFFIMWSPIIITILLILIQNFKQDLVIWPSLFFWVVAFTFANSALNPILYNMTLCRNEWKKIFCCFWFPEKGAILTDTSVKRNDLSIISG
Description: Agonist activity at human GPR120 expressed in CHO-FlpIn cells after 15 mins by DMR assay. The class given is cell-based. Put shortly:
(§2)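 Cryopreserved CHO FlpIn cells stably expressing human or mouse GPR120 were seeded 48 h before assay, serum-starved for 24 h, then held 2 h in HBSS/20 mM HEPES/0.01% BSA (pH 7.4) with 0.5% DMSO. DMR was read over a 10 min baseline and for 15 min after addition. Runs were in duplicate, 10 points, 16 μM to 0.8 nM final, as % of maximal control agonist.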

The target of series [3] is Free fatty acid receptor 1 (Mus musculus) (UniProt Q76JU9). Description: Agonist activity at mouse GPR40 expressed in HEK293 cells assessed as increase in intracellular calcium level after 5 mins by FLUO-4-AM dye-based FLIPR assay relative to control. Format: functional, cell-based. In short, it runs like this: as §1
Sequence of Free fatty acid receptor 1 (Mus musculus) (Q76JU9 whole entry): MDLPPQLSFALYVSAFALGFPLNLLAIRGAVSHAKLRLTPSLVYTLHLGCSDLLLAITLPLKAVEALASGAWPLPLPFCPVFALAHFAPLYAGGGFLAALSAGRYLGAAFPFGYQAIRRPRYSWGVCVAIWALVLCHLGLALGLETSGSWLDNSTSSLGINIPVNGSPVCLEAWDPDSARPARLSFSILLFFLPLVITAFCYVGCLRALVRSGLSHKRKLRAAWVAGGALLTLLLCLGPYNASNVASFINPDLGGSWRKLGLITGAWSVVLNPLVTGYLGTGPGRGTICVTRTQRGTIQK
A short description of series [4]: Octanol-buffer partition coefficient, log D of the compound at pH 7.4 after 30 mins by LC-UV based shake-flask method.
Series [5] concerns the target T2, Free fatty acid receptor 4 (Homo sapiens) (UniProt Q5NUL3).
T2 sequence (whole entry): T1 sequence (Q5NUL3 whole entry)
Description: Agonist activity at human GPR120 expressed in CHO-FlpIn cells after 15 mins by DMR assay relative to control. Format: cell-based. In short, it runs like this:
as §2

Sequence of Free fatty acid receptor 1 (Q76JU9 whole entry): as above

Consider `Cc1nn(-c2ccccn2)c2cc(-c3ccc([C@H]4C[C@@H]4C(=O)O)cc3)ccc12` [listing 1 of 2 here], for which the results for the EC50 in series [1] and in series [2] were over 100 µM and 690 nM, respectively.
For `Cc1nn(-c2ccccn2)c2cc(-c3ccc([C@H]4C[C@@H]4C(=O)O)cc3)ccc12` (racemic) [listing 1 of 2 here] the same measures were over 100 µM and 850 nM.
Turning to `COc1nn(-c2ccccn2)c2cc(-c3ccc(CCC(=O)O)cc3)ccc12`, the values for the EC50 in series [1] and in series [2] were 2.6 µM and 250 nM, respectively. Further, the Efficacy in series [3] turned out to be 96%; in series [5], 122%. Further, the logD at 0.5 h in series [4] is 3.3.
For the compound `Cc1nn(-c2ccccn2)c2cc(-c3cccc(CCC(=O)O)c3)ccc12`, the EC50 in series [1] was over 100 µM; in series [2], over 17000 nM. Besides, the Efficacy in series [3] was found to be 0%; in series [5], 28%.
For `COc1cc(CCC(=O)O)ccc1-c1ccc2c(C)nn(-c3ccccn3)c2c1`, the EC50 in series [1] turned out to be 8.2 µM; in series [2], 720 nM. The Efficacy was determined as 62% in series [3] and 82% in series [5]. The logD at 0.5 h in series [4] was 2.4.
Turning to `Cc1nn(-c2ccccn2)c2cc(-c3ccc(CC(=O)O)cc3)ccc12`, the Efficacy in series [5] was determined as 8%. The compound also registered an EC50 in series [2] of over 17000 nM.
As to `Cc1nn(-c2ccccn2)c2cc(-c3ccc(C(C)CC(=O)O)cc3)ncc12` (configuration not stated), the EC50 in series [1] was 61 µM; in series [2] it was 12000 nM. For the same compound, the figures for the Efficacy in series [3] and in series [5] were 50% and 28%, respectively.
Regarding `Cc1nn(-c2ccccn2)c2cc(-c3ccc([C@H]4C[C@H]4C(=O)O)cc3)ccc12` (racemic), the EC50 in series [1] was 19 µM; in series [2], over 17000 nM. Moreover, the Efficacy in series [3] worked out at 81%; in series [5], 9%.
Turning to `Cc1nn(-c2ccccn2)c2cc(-c3ccc([C@H]4C[C@@H]4C(=O)O)cc3)ccc12` (racemic) [listing 2 of 2 here], the Efficacy amounted to 6% in series [3] and 87% in series [5].
Take `Cc1nn(-c2ccccn2)c2cc(-c3ccc(CCC(=O)O)cc3Cl)ccc12`: the EC50 was 1.2 µM in series [1] and 710 nM in series [2]. Moreover, the Efficacy in series [3] was 102%; in series [5], 113%. For the same compound, the pH-dependent lipophilicity (logD) at 0.5 h in series [4] is 3.3.
For `Cc1nn(-c2ccccn2)c2cc(-c3ccc(CCC(=O)O)cc3)ccc12`, the EC50 in series [1] stood at 1.4 µM; in series [2], 640 nM. The figures for the Efficacy in series [3] and in series [5] were 95% and 107%, respectively.
Consider `Cc1nn(-c2ccccn2)c2cc(-c3ccc(CC(C)(C)C(=O)O)cc3)ccc12`, for which the figures for the EC50 in series [1] and in series [2] were over 100 µM and 4100 nM, respectively. Further, the values for the Efficacy in series [3] and in series [5] were 18% and 79%, respectively.
For `C[C@H](Cc1ccc(-c2ccc3cnn(-c4ccccn4)c3c2)cc1)C(=O)O` the same measures were over 100 µM, 4300 nM, 18% and 88%.
The corresponding values for `Cc1nn(-c2ccccn2)c2cc(-c3ccc(CCCC(=O)O)cc3)ccc12` are 2.1 µM, 260 nM, 117% and 128%.
`Cc1nn(-c2ccccn2)c2cc(-c3cccc(CC(=O)O)c3)ccc12` returned an Efficacy in series [5] of 3%. The EC50 in series [2] is over 17000 nM.
As for `Cc1nn(-c2ccccn2)c2cc(-c3ccc([C@@H]4C[C@H]4C(=O)O)cc3)ccc12`, the EC50 in series [1] is over 100 µM; in series [2], over 17000 nM. Besides, the Efficacy is 2% in series [3] and 26% in series [5].
Regarding `Cc1nn(-c2ccccn2)c2cc(-c3ccc([C@H]4C[C@@H]4C(=O)O)cc3)ccc12` [listing 2 of 2 here], the Efficacy in series [3] worked out at 10%; in series [5] it was 95%.
With `O=C(O)CCc1ccc(-c2ccc3c(OCc4ccccc4)nn(-c4ccccn4)c3c2)cc1`, the EC50 in series [1] was 1.3 µM; in series [2], over 17000 nM. For the same compound, the Efficacy in series [3] is 81%; in series [5], 2%.
For `C[C@@H](Cc1ccc(-c2ccc3cnn(-c4ccccn4)c3c2)cc1)C(=O)O` the same measures were 3.8 µM, 4000 nM, 31% and 100%.
